Screening data deposited in PubChem BioAssay by several laboratories.
An excerpt weighted towards active compounds, which were near 3.3% of everything screened.
ABCB6 inh MLPCN: inhibitors of human ABC transporter ABCB6; K562-ABCB6 porphyrin accumulation, flow cytometry, 1 h; stronger effect = lower value; Q9NP58; fluorescence ratio to DMSO, % at 10 µM; hit rate 0.19% among 360,000; AID 602162;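 active means fluorescence ratio to DMSO below 75%, the collection mean minus 3 SD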;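 further: signal is porphyrin accumulated inside mitochondria; 100% equals median channel fluorescence of DMSO control wells; lower ratio means ABCB6 inhibition with less porphyrin fluorescence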
Target sequence (Q9NP58 whole entry, looked up): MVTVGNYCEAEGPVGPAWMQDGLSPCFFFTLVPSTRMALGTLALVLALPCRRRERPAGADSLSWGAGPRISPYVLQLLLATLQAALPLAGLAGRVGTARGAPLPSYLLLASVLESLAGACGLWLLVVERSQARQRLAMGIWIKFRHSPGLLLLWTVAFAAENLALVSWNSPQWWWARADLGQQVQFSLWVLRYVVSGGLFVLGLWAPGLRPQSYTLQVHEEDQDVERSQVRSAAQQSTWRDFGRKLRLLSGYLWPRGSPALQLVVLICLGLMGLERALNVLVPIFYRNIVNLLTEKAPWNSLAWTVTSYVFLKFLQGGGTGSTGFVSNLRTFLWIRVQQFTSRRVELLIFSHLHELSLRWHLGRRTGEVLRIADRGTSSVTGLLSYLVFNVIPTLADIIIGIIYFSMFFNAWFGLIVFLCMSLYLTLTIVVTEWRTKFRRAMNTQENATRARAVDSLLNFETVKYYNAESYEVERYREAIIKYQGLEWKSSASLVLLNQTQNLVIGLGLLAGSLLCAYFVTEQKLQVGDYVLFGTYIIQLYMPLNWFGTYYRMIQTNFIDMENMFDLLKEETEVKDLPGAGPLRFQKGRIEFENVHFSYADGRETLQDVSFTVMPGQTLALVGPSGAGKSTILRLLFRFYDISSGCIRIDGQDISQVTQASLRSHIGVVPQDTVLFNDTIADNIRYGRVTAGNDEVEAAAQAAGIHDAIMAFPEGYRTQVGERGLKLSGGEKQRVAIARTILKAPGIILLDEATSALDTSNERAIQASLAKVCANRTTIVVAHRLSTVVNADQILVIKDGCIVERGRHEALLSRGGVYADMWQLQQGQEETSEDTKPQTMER
NRP1-CendR mod: modulators of CendR peptide binding to human neuropilin-1; O14786; FAM-RPARPAR peptide binding to NRP-1, fluorescence polarization; inhibition, % at 25 µM; hit rate 0.85% among 360,000; AID 602438;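 active means inhibition or corrected inhibition above about 18%, plus a signal ratio from 0.5 to 1.5, limit read from the data, passing the limit was not always enough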
Granule exo inh: lytic granule exocytosis inhibition | TALL-104 LAMP-1 surface exposure, flow cytometry; cells stimulated with thapsigargin and PMA | AID 651702 | inhibition, % at 10 µM | hit rate 0.66% among 360,000;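 active means inhibition above about 55%, limit read from the data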
Arr AP2 block: human beta-arrestin and AP2 interaction inhibition; inhibition, % at 10 µM; hit rate 0.31% among 340,000; FITC-arrestin peptide / GST-AP2 beads, flow cytometry; AP2 beta2 appendage carries R879A mutation;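 active means inhibition above a set limit, near 3 SD of compounds lacking own fluorescence, cut at about 54% in these data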;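 further: plate controls were DMSO wells for no effect and 5 µM unlabelled arrestin peptide for full effect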
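System: GST-AP2 R879A glutathione beads; medium: PBS, Tween 20 0.05%, BSA 0.1%; reagent: fluorescein-tagged arrestin peptide at 50 nM final; schedule: pre-incubation 12 min, peptide binding 1 h, room temperature; detection: flow cytometry, FL1 (488/535 nm); read-out: inhibition as reduced fluorescein signal on beads, percent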
Myeloid diff 2: promotes myeloid progenitor differentiation | ER-HoxA9 myeloid progenitors, lysozyme-GFP differentiation, flow cytometry | calls only at 10 µM | AID 624256 | hit rate 1% among 360,000;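 active means normalized GFP-positive differentiation at or above the plate's own cutoff, the solvent-only control mean plus 3 SD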;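 further: cells exposed to compound for four days before flow analysis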
ATG4B inh: blocks human ATG4B protease cleavage of LC3 substrate; Q9Y4P1; ATG4B cleavage of LC3-PLA2, NBD-HPC fluorescence, 1 h; inhibition, % at 8.33 µM; hit rate 0.51% among 340,000; AID 504462; in the data active means inhibition above about 40%
Granule exo CP1: blocks lytic granule exocytosis; shares compounds with Granule exo inh; TALL-104 cells, LAMP-1 externalization, flow cytometry; stimulated with PMA plus thapsigargin; inhibition, % at 10 µM; hit rate 11% among 1,500; in the data active means inhibition above about 60%;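 further: 0% = stimulated vehicle wells and 100% = unstimulated wells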
* = called active by the depositor; i = inactive; ? = inconclusive; . = no result shown.

SMILES	ABCB6 inh MLPCN	NRP1-CendR mod	Granule exo inh	Arr AP2 block	Myeloid diff 2	ATG4B inh	Granule exo CP1
COc1cc(C(=O)NCc2ccncc2)cc(OC)c1OC	102	0	0	12	i	-5	.
NC(=O)c1cnccc1C=Cc1ccccc1	99	9	64*	-8	i	-15	-12
CC(C)(C)CNC(=O)c1cccc2c1C(=O)c1ccc(N3CCCC3)cc1S2(=O)=O	88	-41	7	35	i	-6	.
CCOc1cc(/C=C2\C(=O)N(c3ccc(C(N)=O)cc3)N=C2C)ccc1OC(=O)c1cccs1	100	-47	31	10	i	27	.
CCc1nc2ccc(C(=O)Nc3cc(-c4ccccc4)ccc3OC)cn2c1N(CCN(C)C)CC1CC1	95	3	60*	.	?	.	49
CCCCN(C(=O)Cc1ccc(S(=O)(=O)N2CCOCC2)s1)c1c(N)n(CC(C)C)c(=O)[nH]c1=O	96	-17	-3	6	i	2	.
COc1ccc(OCC(=O)Nc2cc(OC)ccc2N2CCCCC2)cc1	98	5	67*	-8	i	6	-2
COc1ccc(CN2CCC(C(N)=O)CC2)cc1OCc1ccccc1	100	-3	-2	10	i	0	.
COc1cc(NC(=O)CNC(c2ccccc2)c2ccccc2)cc(OC)c1OC	97	9	11	10	i	-5	.
CCc1cc2ccccc2nc1SCC(=O)NC1CCCC1	94	11	79*	24	i	-2	-4
CC1Cc2ccccc2N1C(=S)Nc1cccc(S(=O)(=O)N(C)C)c1 (centres undefined)	104	1	-4	8	i	-12	.
CCOC(=O)Cc1csc(-n2sc3ccccc3c2=O)n1	103	-20	78*	7	i	-4	36
O=C(c1ccc(S(=O)(=O)NCc2ccco2)cc1)N1CCN(Cc2ccc3c(c2)OCO3)CC1	104	-1	-1	13	i	5	.
COC(=O)c1ccc(OCC(O)CN2CCc3cc(OC)c(OC)cc3C2c2ccccc2)cc1 (centres undefined)	88	8	74*	6	i	-6	-12
COc1cccc(CNC(=O)[C@@H]2CCCN2C(=O)[C@H]2CCCCN2C(=O)c2ccc(Cl)cc2)c1	97	-3	-1	.	i	.	.
CCC1CCCCN1CCCNC(=O)c1ccc2c(c1)N(Cc1ccc(F)cc1)C(=O)c1ccccc1S2=O (centres undefined)	99	10	61*	-9	i	-1	-14
CCOC(=O)Cc1csc(NS(=O)(=O)c2ccc(OC)cc2)n1	103	12	-3	9	i	-5	.
COCC(C)NC(=O)COCc1cc(-c2ccc3c(c2)OCO3)on1 (centres undefined)	98	8	0	3	i	-5	.
COc1cc(NC(=O)Cc2ccccc2)ccc1NC(=O)c1ccco1	95	10	-1	24	i	-13	.
O=C(Nc1cccc2nsnc12)c1ccc(-c2cccc(Cl)c2)o1	126	-48	92*	28	.	12	-6
CCOC(=O)C1CCCCN1S(=O)(=O)c1ccc2c(c1)CC(C)N2C(=O)C1CCC1 (centres undefined)	92	4	1	3	i	0	.
COc1cc(CNCCc2ccccc2)cc(Cl)c1OCc1ccccc1	94	-3	99*	5	i	4	7
C[C@H]1CN([C@@H](C)CO)C(=O)CCCn2nncc2CO[C@H]1CN(C)C(=O)c1ccncc1	100	7	-2	.	i	.	.
O=C1CCN(S(=O)(=O)c2ccccc2)CCN1CCOCc1ccccc1	109	8	16	-1	i	5	.
COc1ccc(N2C(=O)CC(Sc3n[nH]c(-c4ccccc4)n3)C2=O)cc1 (centres undefined)	99	-2	88*	11	i	-5	85*
SMILES	ABCB6 inh MLPCN	NRP1-CendR mod	Granule exo inh	Arr AP2 block	Myeloid diff 2	ATG4B inh	Granule exo CP1
CN1CCN(NS(=O)(=O)c2ccc(Cl)cc2)CC1	94	-3	14	-7	i	-10	.
CC(C)(C)CC(C)(C)N=C1Nc2cc(Cl)c(Cl)cc2NC12C[C@H]1CCC(=O)N3CC[C@@H](C2)[C@@H]13 (some centres undefined)	101	-2	76*	-2	i	-6	-12
CCOc1ccc(NC(=O)Nc2cc(-c3ccccc3)sc2C(=O)OC)cc1	95	-8	6	28	i	15	.
C[C@H](NC(=O)Nc1ccc2c(c1)OCCO2)C(=O)O	103	0	101*	20	i	-4	-16
COc1ccccc1NC(=O)c1ccccc1Oc1ccccc1	99	26*	68*	-9	i	2	-1
CCOc1ccc(S(=O)(=O)NCCC(=O)N(CC)CC(=O)Nc2c(F)cccc2F)cc1	105	-5	3	-2	i	-4	.
COc1ccc2nc(C)cc(N3CCN(c4ccccc4)CC3)c2c1	93	14	65*	19	i	-4	-2
O=C(CNCc1ccc(Cl)cc1)Nc1cc(S(=O)(=O)N2CCCC2)ccc1Cl	94	-6	77*	2	i	-11	-9
COc1ccccc1-n1c(SCc2cc(=O)oc3cc(O)ccc23)nc2ccccc2c1=O	105	-15	1	-13	i	11	.
Cc1ccc(NC(=O)C2CCCN(c3ncnc4c3nc3n4CCCCC3)C2)cc1Cl (centres undefined)	99	7	-4	-5	i	4	.
NC(=O)c1nsc(C(=O)N(CCc2ccccc2)C(C(=O)NC2CCCC2)c2ccco2)c1N (centres undefined)	97	-4	0	0	i	-9	.
CCc1nnc(NS(=O)(=O)c2ccc(NC(=S)NC(=O)/C=C/c3ccccc3)cc2)s1	103	-23	-11	0	i	23	.
Oc1ccc(Cl)cc1CNCc1ccc(F)c(F)c1	102	17	-2	33	i	6	.
NC(=O)N1c2ccccc2C=Cc2ccccc21	94	1	-6	-4	i	-5	.
CSc1cccc(NC(=S)N(CCCN2CCCC2)Cc2cccn2Cc2ccc(Cl)cc2)c1	93	8	93*	14	i	7	63*
CN1CCN(CCCNC(=O)c2ccc(/C=C3\Sc4ccccc4N(Cc4ccccc4F)C3=O)cc2)CC1	92	1	66*	-2	i	-1	7
Cc1ccc(NC(=O)CC2SC3=NCCCN3C2=O)c(C)c1 (centres undefined)	93	2	67*	-3	i	-8	-12
CC1=C(C(=O)N(C)C)CC(CC(=O)NCCc2ccccn2)C(=O)N1Cc1ccc(F)cc1 (centres undefined)	101	-5	-7	.	i	.	.
